The results in this text go back to ChEMBL document CHEMBL1124174, “Substituted benzamides. 1. Potential nondopaminergic antagonists of chemotherapy-induced nausea and emesis” (J Med Chem, 1988).

Values joined by “and” are separate entries in the source; they are usually repeats but may differ in a detail not shown here. Equal entries are not always repeated.

The target in assay [1] is D(2) dopamine receptor (Canis lupus familiaris) (UniProt Q9GJU1). As to the kind of experiment: In vivo antagonism activity against dopamine D2 receptor was measured as emesis in dog when administered subcutaneously. The assay is classed as functional, organism-based.
Assay [2] relates to Mustela putorius furo. As to the kind of experiment: In vivo antagonism of cisplatin-induced emesis in ferret measured as emetic episodes, twice the dose of 1 mg/kg and in 3 ferrets. The assay is classed as functional. The method in brief:
(§1)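 Nonfasted castrated male Fitch ferrets (1–1.5 kg) had jugular catheters implanted ≥48 h earlier under anesthesia. Compounds or saline were given iv twice, 5 min before and 90 min after cisplatin (12 mg/kg iv; 12 mg/mL in warm 0.9% saline). Emesis was observed up to 4 h; events within 1 min counted as one episode. Results were given as mean emetic episodes and % protection versus a pooled historical/concurrent control. t test versus saline.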

Assay [3] has as its system Mustela putorius furo. As to the kind of experiment: In vitro antagonism of cisplatin-induced emesis in ferret measured as percentage protection for twice the dose of 1 mg/kg and in 3 ferrets. The assay is classed as functional. Conditions: in the assay text read “In vivo” for “In vitro”. Summed up:
as §1

For assay [4], the system named is Canis familiaris. As to the kind of experiment: In vivo antagonism of cisplatin-induced emesis in dog measured as percentage protection for twice the dose of 0.3 mg/kg in 2 dogs. The assay is classed as functional, Canis lupus familiaris. Summed up:
(§2)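 Nonfasted mature male or female beagles were dosed sc twice, 30 min before and 120 min after cisplatin (3 mg/kg iv; 3 mg/mL in warm 0.9% saline, used immediately). Emesis was observed up to 5 h; events within 2 min counted as one episode. Results were given as mean emetic episodes and % protection versus a dynamic control (historical and concurrent saline means pooled). t test versus saline.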

The target in assay [5] is D(2) dopamine receptor (Rattus norvegicus) (UniProt P61169). As to the kind of experiment: In vivo antagonism activity against D2 receptor was measured as stereotypy in rat when administered subcutaneously. The class given is functional, organism-based. The method in brief: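 Male Long Evans rats (275 g) were dosed sc in dilute aqueous HCl (pH 4.5-5.5) 30 min before apomorphine (1 mg/kg sc).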

For assay [6] the target is unchanged. As to the kind of experiment: In vivo antagonistic activity against dopamine D2 receptor was measured as catalepsy in rat when administered subcutaneously. The assay is classed as functional, organism-based. Summed up:
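Male Long Evans rats (275 g) received graded sc doses in dilute aqueous HCl (pH 4.5-5.5). They were observed 180 min for catalepsy, scored when the animal stayed stationary ≥15 s on a four-cork template.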

In assay [7] the test system is Canis familiaris. As to the kind of experiment: In vivo antagonism of cisplatin-induced emesis in dog measured as emetic episodes, twice the dose of 0.3 mg/kg in 2 dogs. The assay is classed as functional, Canis lupus familiaris. The method in brief: as §2
The target in a further assay is D(2) dopamine receptor (Rattus norvegicus, UniProt P61169). The assay can be described thus: In vitro antagonistic activity against Dopamine receptor D2 was evaluated for the inhibition of [3H]spiperone binding. Summed up:
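Rat striatal membranes were prepared by differential centrifugation in 50 mM Tris pH 7.4 at 4 °C. Membrane protein (10 mg) was incubated 15 min at 37 °C with 0.1 nM [3H]spiperone and varying competitor concentrations. Buffer: 50 mM Tris HCl pH 7.5, 0.1% ascorbic acid, pargyline, 120 mM NaCl, 5 mM KCl, 2 mM CaCl2, 1 mM MgCl2. (+)-Butaclamol defined nonspecific binding. Bound ligand was collected by filtration and scintillation counted. IC50 by log-logit regression.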

Assay [8] has as its system Mustela putorius furo. The assay can be described thus: In vivo antagonism of cisplatin-induced emesis in ferret measured as emetic episodes, twice the dose of 0. 3 mg/kg and in 3 ferrets. The class given is functional. The method in brief: as §1
Assay [9] deals with Canis familiaris. The assay can be described thus: In vivo antagonism of cisplatin-induced emesis in dog measured as emetic episodes, twice the dose of 1 mg/kg in 2 dogs. The assay is classed as functional, Canis lupus familiaris. Summed up:
as §2

The subject of assay [10] is Mustela putorius furo. The assay can be described thus: In vivo antagonism of cisplatin-induced emesis in ferret measured as percentage protection for twice the dose of 0.3 mg/kg and in 3 ferrets. The assay is classed as functional. Summed up: as §1
In assay [11] the test system is Canis familiaris. As to the kind of experiment: In vivo antagonism of cisplatin-induced emesis in dog measured as percentage protection for twice the dose of 1 mg/kg in 2 dogs. The assay is classed as functional, Canis lupus familiaris. The method in brief: as §2
The subject of assay [12] is Mustela putorius furo. The assay can be described thus: In vivo antagonism of cisplatin-induced emesis in ferret measured as percentage protection for twice the dose of 3 mg/kg and in 3 ferrets. The class given is functional. Summed up:
as §1

The subject of assay [13] is Mustela putorius furo. The assay can be described thus: In vivo antagonism of cisplatin-induced emesis in ferret measured as emetic episodes, twice the dose of 3 mg/kg and in 3 ferrets. The assay is classed as functional. The method in brief:
as §1

Assay [14] deals with Canis familiaris. The assay can be described thus: In vivo antagonism of cisplatin-induced emesis in dog measured as emetic episodes, twice the dose of 6 mg/kg in 2 dogs. The assay is classed as functional, Canis lupus familiaris. Summed up:
as §2

Assay [15] has as its system Mustela putorius furo. The assay can be described thus: In vivo antagonism of cisplatin-induced emesis in ferret measured as percentage protection for twice the dose of 3 mg/kg and in 2 ferrets. The assay is classed as functional. The method in brief:
as §1

Assay [16] has as its system Canis familiaris. The assay can be described thus: In vivo antagonism of cisplatin-induced emesis in dog measured as percentage protection for twice the dose of 6 mg/kg in 2 dogs. The assay is classed as functional, Canis lupus familiaris. The method in brief: as §2
Assay [17] deals with Canis familiaris. As to the kind of experiment: In vivo antagonism of cisplatin-induced emesis in dog measured as emetic episodes, twice the dose of 6 mg/kg in 3 dogs. The assay is classed as functional, Canis lupus familiaris. Summed up:
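Nonfasted mature male or female beagles received test compound or saline sc twice, 30 min before and 120 min after cisplatin (3 mg/kg iv; 3 mg/mL in warm 0.9% saline, used at once). Emesis observed up to 5 h. Emetic episode = expulsion of stomach content; events within 2 min counted as one. Protection calculated against a dynamic control (historical mean pooled with concurrent saline control).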

Assay [18] deals with Canis familiaris. As to the kind of experiment: In vivo antagonism of cisplatin-induced emesis in dog measured as emetic episodes, twice the dose of 3 mg/kg in 3 dogs. The assay is classed as functional, Canis lupus familiaris. Summed up:
as §2

Assay [19] concerns Canis familiaris. The assay can be described thus: In vivo antagonism of cisplatin-induced emesis in dog measured as percentage protection for twice the dose of 3 mg/kg in 2 dogs. The class given is functional, Canis lupus familiaris. Conditions: 3 mg/kg. Summed up: as §2

Sequence of D(2) dopamine receptor (Canis lupus familiaris) (Q9GJU1 whole entry): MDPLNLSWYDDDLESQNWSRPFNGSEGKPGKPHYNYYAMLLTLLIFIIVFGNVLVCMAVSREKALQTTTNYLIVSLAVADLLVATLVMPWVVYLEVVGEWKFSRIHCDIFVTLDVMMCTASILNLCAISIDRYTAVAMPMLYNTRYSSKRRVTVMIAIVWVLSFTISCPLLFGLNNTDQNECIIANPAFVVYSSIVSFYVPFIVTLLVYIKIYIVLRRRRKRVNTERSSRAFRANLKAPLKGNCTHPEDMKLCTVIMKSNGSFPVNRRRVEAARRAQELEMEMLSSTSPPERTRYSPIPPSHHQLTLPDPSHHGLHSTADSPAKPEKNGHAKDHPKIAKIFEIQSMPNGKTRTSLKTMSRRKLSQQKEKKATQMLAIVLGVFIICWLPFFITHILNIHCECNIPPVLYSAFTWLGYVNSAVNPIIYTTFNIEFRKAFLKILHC
Sequence of D(2) dopamine receptor (P61169 whole entry): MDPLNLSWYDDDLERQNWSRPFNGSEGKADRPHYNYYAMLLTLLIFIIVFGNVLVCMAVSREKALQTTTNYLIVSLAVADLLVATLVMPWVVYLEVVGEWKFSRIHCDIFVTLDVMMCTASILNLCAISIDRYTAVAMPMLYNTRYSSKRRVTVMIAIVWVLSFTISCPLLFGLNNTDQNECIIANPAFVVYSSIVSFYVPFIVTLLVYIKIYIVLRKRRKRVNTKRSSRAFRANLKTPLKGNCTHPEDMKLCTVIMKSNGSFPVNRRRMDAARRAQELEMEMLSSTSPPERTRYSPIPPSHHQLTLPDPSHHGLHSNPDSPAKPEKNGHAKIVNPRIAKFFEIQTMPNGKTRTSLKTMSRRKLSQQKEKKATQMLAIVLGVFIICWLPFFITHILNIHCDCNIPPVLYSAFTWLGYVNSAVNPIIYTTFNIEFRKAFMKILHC
Sequence of D(2) dopamine receptor (Rattus norvegicus) (P61169 whole entry): as above

Turning to `CCN(CC)CCNC(=O)c1cc(Cl)c(N)cc1OC(C)(C)C(C)=O`, the ED50 in assay [1] is greater than 3 mg/kg; in assay [5], greater than 40 mg/kg; in assay [6], greater than 40 mg/kg. The Emetic episodes in the assay with Mustela putorius furo [2] and with Canis familiaris [7] was 2.7 in each case. Also, the Protection turned out to be 62% with Mustela putorius furo [3] and 77% in the assay on Canis familiaris [4]. Further, on D(2) dopamine receptor, the IC50 was greater than 1000 nM.
For `CCN(CC)CCNC(=O)c1cc(Cl)c(N)cc1OCC(OC)OC`, the figures for the Emetic episodes in the assay on Mustela putorius furo [8], in the assay on Canis familiaris [9] and in the assay on Mustela putorius furo [13] were 6.7, 1.5 and 1.3, respectively. The ED50 in [1] is greater than 3 mg/kg; in [5], greater than 40 mg/kg; in assay [6], greater than 40 mg/kg. Besides, the figures for the Protection in the assay with Mustela putorius furo [10], in the assay with Canis familiaris [11] and with Mustela putorius furo [12] were 0%, 88% and 82%, respectively. This compound came in with an IC50 on D(2) dopamine receptor greater than 1000 nM.
Turning to `CCN(CC)CCNC(=O)c1cc(Cl)c(N)cc1O`, the ED50 in [1] was greater than 1 mg/kg; in [5], greater than 40 mg/kg; in assay [6] it was greater than 40 mg/kg. The compound further displayed an Emetic episodes in the assay on Canis familiaris [14] of 2. Moreover, the Protection in the assay with Mustela putorius furo [15] worked out at 40%; with Canis familiaris [16], 84%. Also, the IC50 on D(2) dopamine receptor is greater than 1000 nM.
Turning to `C=CCN1CCCC1CNC(=O)c1cc2nn[nH]c2cc1OC` (stereo not drawn) [ALIZAPRIDE], the ED50 in assay [1] is 0.3 mg/kg; in assay [5] it was greater than 40 mg/kg; in assay [6], greater than 40 mg/kg. Also, the results for the Emetic episodes in the assay on Canis familiaris [17], in the assay on Canis familiaris [18] and in the assay with Mustela putorius furo [13] were 4.7, 4.3 and 5, respectively. The Protection in the assay on Canis familiaris [19] was 69% and 66%; in the assay with Mustela putorius furo [12], 27%.
